# Test results: ChEMBL document CHEMBL1121837, “Synthesis and antischistosomal activity of certain pyrazolo[1,5-a]pyrimidines” (1981)
# Tested on: Schistosoma mansoni
# Assay: In vitro antischistosomal activity, minimum active concentration to cause severe damage or death of worms at 96 hr against Schistosoma mansoni
# Format: functional
# In short: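 Adult S. mansoni pairs (Puerto Rican strain, 46-day infection, recovered from mice) incubated at 37 °C, 2.0 mL medium per pair, in serumless medium with 50 µg/mL gentamycin sulfate. Compound dissolved in DMSO, final DMSO ≤1%. Worms examined by inverted microscope at intervals up to 96 h, when the final reading was taken.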
row,SMILES,MAC [µg/mL]
1,COc1cc(-c2cc3nc(C)cc(S)n3n2)cc(OC)c1OC,1
2,Cc1cc(O)n2nc(-c3cccc(Cl)c3)cc2n1,>100
3,O=c1cc(-c2ccccc2)[nH]c2cc(-c3cccc(Cl)c3)nn12,>100
4,Sc1ccnc2ccnn12,1
5,Oc1cc(-c2ccccc2)nc2c(-c3ccccc3)cnn12,10
6,Oc1cc(-c2ccccc2)nc2cc(-c3ccccc3)nn12,>100
7,Cc1cc(=S)n2nccc2n1C,>100
8,Cc1cc(S)n2ncc(-c3ccc(Cl)cc3)c2n1,100
9,CCCn1ccc(=O)n2nc(-c3ccccc3)cc12,100
10,Oc1cc(-c2ccccc2)nc2c(-c3ccc(Cl)cc3)cnn12,100
11,Cc1cc(O)n2nc(-c3ccccc3)cc2n1,100
12,Oc1cc(-c2ccccc2)nc2ccnn12,>100
13,COc1cc(-c2cc3nc(-c4ccccc4)cc(O)n3n2)cc(OC)c1OC,>100
14,Sc1ccnc2c(-c3ccccc3)cnn12,1
15,Sc1cc(-c2ccccc2)nc2cc(-c3ccccc3)nn12,1
16,Cn1ccc(=O)n2nccc12,>100
17,Cc1cc(O)n2ncc(-c3ccccc3)c2n1,100
18,Sc1cc(-c2ccccc2)nc2ccnn12,1
19,Cn1ccc(=S)n2nccc12,>100
20,Cn1ccc(=S)n2nc(-c3ccccc3)cc12,10

row,SMILES,MAC [µg/mL]
1,COc1cc(-c2cc3nc(C)cc(O)n3n2)cc(OC)c1OC,>100
2,Cn1c(-c2ccccc2)cc(=O)n2nc(-c3ccccc3)cc12,100
3,Cc1cccc(-c2cnn3c(S)ccnc23)c1,0.32
4,Sc1ccnc2cc(-c3ccccc3)nn12,1
5,Cc1cccc(-c2cnn3c(O)ccnc23)c1,100
6,Cc1cccc(-c2cnn3c(O)cc(-c4ccccc4)nc23)c1,1
7,CCn1ccc(=O)n2nccc12,>100
8,Cc1cc(S)n2nccc2n1,3.2
9,Cc1cc(S)n2nc(-c3ccccc3)cc2n1,1
10,Cc1cccc(-c2cnn3c(O)cc(C)nc23)c1,100
11,CCOC(=O)c1cnn2c(O)cc(-c3ccccc3)nc12,>100
12,Oc1ccnc2cc(-c3ccccc3)nn12,>100
13,CCOC(=O)c1cnn2c(S)cc(C)nc12,10
14,CCCn1ccc(=S)n2nc(-c3ccccc3)cc12,10
15,Cc1cccc(-c2cnn3c(S)cc(C)nc23)c1,100
16,Cc1cc(=O)n2nccc2n1C,100
17,Cc1cc(S)n2ncc(-c3ccccc3)c2n1,1
18,Cn1ccc(=O)n2nc(-c3ccccc3)cc12,>100
19,Oc1ccnc2c(-c3ccccc3)cnn12,100
20,CCn1ccc(=S)n2nccc12,100
